Assay outcomes as filed in PubChem BioAssay.
Most compounds without a hit are left out; they make up all but 1% or so of the library.
Thrombin inh: blocks human thrombin protease activity. P00734. 0.26% of 220,000 active. inhibition, % at 5 µM. alpha-thrombin, Boc-VPR-AMC fluorogenic substrate cleavage. AID 1046;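 active = inhibition at or above 40%; inactive = inhibition below 40%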;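 note: 0% = enzyme with no compound and 100% = wells without enzyme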
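Material: Human alpha-thrombin protein | Buffer or medium: pH 7.5 Tris-saline with Tween 20 | Reagent: Boc-VPR-AMC substrate, 15 µM final | Schedule: Reaction at ambient temperature | Detection: AMC fluorescence at 355 nm excitation and 460 nm emission | Evaluation: Percent inhibition scaled between no-compound controls and no-enzyme blanks | Controls: no-compound enzyme wells and no-enzyme blanks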
hK5 inh: blocks human kallikrein 5 protease activity | Q9Y337 | recombinant hK5, fluorogenic AMC substrate cleavage | inhibition, % at 5 µM | 0.59% of 210,000 active | AID 873;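 active = inhibition of 40% or more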;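 note: 0% = enzyme controls without compound and 100% = no-enzyme blanks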
HSV replic up: HSV replication enhancement; HSV replication augmentation in cells, fold increase; maximum fold increase; 0.005% of 220,000 active; in the data active = maximum fold increase above about 1.5; inconclusive = no clear call, values can overlap the other calls; tested in PC3 cells
Furin inhibitor: human furin inhibition; P09958; purified furin, fluorogenic substrate cleavage; inhibition, % at 20 µM or 30 µM; 0.061% of 220,000 active; AID 463115; in the data active = inhibition above about 25%
FXIIa inh 1536: factor XIIa (human) inhibition; P00748; purified FXIIa, Boc-QGR-AMC fluorogenic substrate, 2 h; inhibition, % at 5 µM; 0.3% of 220,000 active; AID 800; in the data active = inhibition above about 40%;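 note: 0% = enzyme with no compound and 100% = blank without enzyme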
FXIa inh 1536: blocks human coagulation factor XIa protease activity; purified FXIa, Boc-Glu-Ala-Arg-AMC fluorogenic substrate; inhibition, % at 5 µM; 0.14% of 220,000 active;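 active = inhibition of at least 40%; inactive = inhibition below 40%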;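 note: fluorescence of freed AMC excited at 355 nm; 0% = enzyme without compound and 100% = no enzyme blank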
Target sequence (P03951 19-387 limits assumed): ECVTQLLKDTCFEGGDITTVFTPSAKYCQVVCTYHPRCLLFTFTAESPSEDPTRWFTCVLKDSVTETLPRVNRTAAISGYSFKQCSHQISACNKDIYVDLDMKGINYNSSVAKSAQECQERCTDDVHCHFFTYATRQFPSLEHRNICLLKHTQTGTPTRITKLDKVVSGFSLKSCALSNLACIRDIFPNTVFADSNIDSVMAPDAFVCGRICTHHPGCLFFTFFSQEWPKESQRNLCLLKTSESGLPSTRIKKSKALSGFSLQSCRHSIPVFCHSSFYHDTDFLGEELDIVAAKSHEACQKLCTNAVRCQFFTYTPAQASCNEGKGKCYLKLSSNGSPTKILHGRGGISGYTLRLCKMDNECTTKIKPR
Target sequence (P03951 388-625 limits assumed): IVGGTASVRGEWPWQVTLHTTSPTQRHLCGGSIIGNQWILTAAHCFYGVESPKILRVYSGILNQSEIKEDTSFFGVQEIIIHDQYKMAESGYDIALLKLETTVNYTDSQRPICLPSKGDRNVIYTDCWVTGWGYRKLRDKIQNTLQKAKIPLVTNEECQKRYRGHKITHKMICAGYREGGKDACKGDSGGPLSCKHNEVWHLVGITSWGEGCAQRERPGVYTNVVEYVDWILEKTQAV
* = called active by the depositor; i = inactive; ? = inconclusive; · = not tested or not shown.

SMILES	Thrombin inh	hK5 inh	HSV replic up	Furin inhibitor	FXIIa inh 1536	FXIa inh 1536
CCOc1ccc(N(CC(=O)Nc2cccc(F)c2)S(=O)(=O)c2c(C)noc2C)cc1	23	42*	i	-7	45*	11
CCC1CCCCN1C(=S)Nc1cccc(S(=O)(=O)N(C)C)c1 (centres undefined)	-2	49*	i	-27	7	0
Cc1ccc(N2CC(C(=O)NC3=NCCS3)CC2=O)cc1 (centres undefined)	-1	-21	i	-13	8	-6
CN(C)C(CNC(=O)CSc1nnc(-c2ccco2)o1)c1ccccc1 (centres undefined)	26	74*	i	-27	33	7
COc1cc(/C=C2/SC(=S)N(C)C2=O)ccc1OC(=O)c1ccco1	-5	-4	?	-3	10	3
COc1ccc(N2CC(C(=O)Nc3ccc(S(=O)(=O)Nc4nc(C)cc(C)n4)cc3)CC2=O)cc1 (centres undefined)	1	0	i	-20	11	3
Nc1nc(-c2ccc(Cl)cc2)cc(C(F)(F)F)n1	10	42*	i	-24	16	9
COc1ccc(CCCc2n[nH]c(=S)n2C)cc1C	9	43*	·	-3	30	30
O=C(Cn1cc2c(n1)CCCC2)NCc1cccs1	-1	-2	i	-19	11	2
COc1cc(OC)cc(C(=O)NC(=S)N2CCCCCC2)c1	-1	-14	i	-25	13	0
N#Cc1ccccc1NC(=O)COC(=O)COc1ccccc1[N+](=O)[O-]	42*	2	i	-14	14	3
Cc1ccccc1OCC1CNC(=O)O1 (centres undefined)	-12	-3	i	-13	5	-2
Cc1nnc(SCC(=O)NNC(=O)CC#N)[nH]c1=O	0	-4	i	-12	11	6
O=C(N/N=C/c1ccccc1C(=O)O)c1ccccc1Br	25	60*	i	-1	25	62*
COc1ccc(N=C(NN)c2ccc3ccccc3n2)cc1	0	-10	i	-19	10	10
Fc1ccccc1-c1ccc(/C=N/Nc2nc3ccccc3[nH]2)o1	-7	-15	i	-13	6	0
COc1cc(OC)cc(C(=O)NNC(=O)c2ccccn2)c1	-7	-37	i	-12	4	5
CCn1c(C)nc2cc(C(=O)N/N=C/c3ccc(OC)cc3)ccc21	4	16	i	-12	10	7
CC(=O)N1CCN(Cc2nc3cc(NC(=O)Nc4ccccc4)ccc3n2C)CC1	0	·	i	-22	8	0
C=CCC(CC=C)(NC(=O)c1ccccc1C(=O)O)c1ccccc1	2	-20	i	-5	13	5
Cc1nn(Cc2ccc(C(=O)Nc3nccs3)cc2)c(C)c1Cl	104*	44*	·	-16	25	13
Cc1ccnc(NC(=O)C2CCCN(S(=O)(=O)c3cnc[nH]3)C2)c1 (centres undefined)	70*	15	i	-11	-8	-10
O=C(COc1ccc([N+](=O)[O-])cc1)NN=C1CCCC1	29	55*	i	-14	-6	5
CSC1=N/C(=C\c2ccc(C)s2)C(=O)S1	-4	-13	·	-18	7	2
O=C(N/N=C/c1ccc(O)c(O)c1O)/C(=C/c1ccc([N+](=O)[O-])cc1)NC(=O)c1ccccc1	6	i	i	-3	41*	27
SMILES	Thrombin inh	hK5 inh	HSV replic up	Furin inhibitor	FXIIa inh 1536	FXIa inh 1536
C=C(C)CSc1nnc(-c2ccc(OC)cc2)n1N	15	45*	i	-16	16	3
Cc1nc(N)c2c(Cc3cccc4ccccc34)nn(C(C)(C)C)c2n1	·	·	i	·	·	·
Cc1cc(C)c(C#N)c(SCc2ccc([N+](=O)[O-])cc2)n1	10	23	i	-7	41*	10
Cc1c(S(=O)(=O)c2ccccn2)c(N)n(Cc2cccc(Cl)c2)c1C	-11	-1	?	-9	5	-2
CCOc1ccc(/C=C(\C#N)C(=O)c2c(C)[nH]c3ccccc23)cc1OC	-5	-11	i	-1	14	6
CCOC(=O)c1sc(NS(=O)(=O)c2cc(C)ccc2C)nc1C	30	40*	i	-13	22	14
CCC(=O)c1ccccc1OCCSc1nc(C)cc(=O)[nH]1	2	146*	i	-19	0	-2
CC(=O)Nc1ccc(-c2csc(NCc3ccco3)n2)cc1	3	-6	i	-24	15	10
COc1cc(S(=O)(=O)N2CCOCC2)ccc1NC(=O)COC(=O)COc1ccccc1	50*	-2	i	-22	5	-1
CCC1(C)CC(C(N)=S)CCO1 (centres undefined)	-9	-2	i	-7	0	-3
COc1cccc(NC(C)(C)c2nnnn2-c2c(C)cccc2C)c1	1	29	i	-5	66*	44*
CCOC(=O)N1CCN(C(=O)C2CCCN(S(=O)(=O)c3cc(C)ccc3OC)C2)CC1 (centres undefined)	104*	40*	i	-19	0	1
COc1ccc(C2CC(C(F)(F)F)n3nc(C(=O)Nc4ccc5c(c4)OCO5)cc3N2)cc1 (centres undefined)	36	17	i	-15	43*	-4
Cc1nn(-c2ccccc2)c(C)c1NC(=O)c1cccs1	16	50*	i	-3	12	7
COC(=O)c1c(C)[nH]c(C(C)=O)c1C	-3	11	i	-15	-10	-18
Cc1ccc(NC(=O)C(C)N2CCOCC2)c(C(=O)c2ccccc2)c1 (centres undefined)	19	43*	i	-15	14	5
O=C1OC(Nc2ccc(Cl)cn2)c2ccccc21 (centres undefined)	-6	2	i	-10	-2	-6
O=[N+]([O-])c1cncc([N+](=O)[O-])c1Nc1ccccc1Cl	12	16	i	-6	44*	30
CC1CCN(S(=O)(=O)c2ccc3c(c2)c(=O)c(C(=O)NCc2ccccc2Cl)cn3C)CC1	2	2	i	-4	9	-2
COc1ccc(N2C(=O)C(Cl)=C(N3CCCC3)C2=O)cc1	2	-23	i	1	13	7
CC(C)C(OC(=O)c1cccs1)C(=O)NCc1ccc2c(c1)OCO2 (centres undefined)	-5	24	i	-11	57*	31
